# Most compounds without a hit are left out; they make up all but 3.5% or so of the library.
# RGS4 pot = RGS4 potentiation or activation | HEK293 M3R/inducible RGS4, carbachol calcium flux Fluo4; hits give low values | B-score at 10 µM | hit rate 0.92% among 310,000 | AID 463111;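 active = B-score of the integrated calcium signal more than 4 SD below the library mean, with starting fluorescence not abnormally high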;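 also: negative B-score means reduced calcium response which marks RGS4 activation or potentiation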
#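 Assay system: Inducible-RGS4 HEK293 cells carrying M3 receptor | Schedule: Compound preincubation 20 min at room temperature before agonist | Signal: Kinetic calcium fluorescence imaging with Fluo4-AM dye, 2 µM | Read-out basis: B score from integrated fluorescence ratio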
# MrgX1 antagonist = human MrgX1 receptor antagonism, primary screen. MRGX1-HEK293 calcium flux, Fluo-4, BAM8-22 antagonism; hits give low values. B-score at 10 µM. hit rate 1.3% among 310,000. Q96LB2. AID 588676;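 active = calcium-response B-score plate-corrected more than 3 library SD below zero, starting fluorescence within 5 deviations, no agonist response on first addition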;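 also: peak minus trough fluorescence over baseline after final BAM8-22 challenge near maximal dose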
# Target sequence (Q96LB2 whole entry, looked up): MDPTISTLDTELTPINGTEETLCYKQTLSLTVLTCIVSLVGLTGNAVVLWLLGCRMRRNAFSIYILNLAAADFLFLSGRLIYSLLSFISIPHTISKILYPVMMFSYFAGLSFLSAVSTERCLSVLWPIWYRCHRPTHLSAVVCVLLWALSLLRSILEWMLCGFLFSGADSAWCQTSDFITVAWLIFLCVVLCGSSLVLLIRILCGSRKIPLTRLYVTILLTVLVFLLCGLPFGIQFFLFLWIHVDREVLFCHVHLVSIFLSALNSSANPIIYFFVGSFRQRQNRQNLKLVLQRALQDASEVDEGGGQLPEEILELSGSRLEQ
# MrgX1 ag = agonists of human MrgX1 receptor | Q96LB2 | MrgX1-HEK293 cells, Fluo-4 calcium fluorescence, agonist mode; hits give high values | B-score at 10 µM | hit rate 0.44% among 310,000 | AID 588627;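 active = calcium response B-score plate-corrected fluorescence ratio at least 3 library SD, with starting fluorescence B-score inside 5 SD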
#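 System: HEK293 cells stably expressing human MrgX1 receptor; Dosing: test compound in the initial addition of three; Schedule: overnight plating, then 30 min 37 °C plus 30 min room-temperature dye loading; Detection: kinetic calcium dye fluorescence, Fluo-4 NW; Controls: per-plate positive and negative controls for Z′ factor.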
# RGS4 inh = human RGS4 inhibition; hit rate 0.45% among 310,000; P49798; HEK293 M3R/RGS4 inducible, Fluo-4 calcium flux; hits give high values; triggered by carbachol at its EC20; B-score at 10 µM;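 active = B-score, a plate-corrected calcium signal, over three deviations above library mean, with baseline fluorescence within five deviations of library mean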;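 also: RGS4 expression induced by doxycycline in cells with stable M3 receptor; B-score is computed from the integrated fluorescence ratio over baseline after carbachol; higher B-score means a larger calcium signal and so more RGS4 inhibition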
# Target sequence (P49798 whole entry, looked up): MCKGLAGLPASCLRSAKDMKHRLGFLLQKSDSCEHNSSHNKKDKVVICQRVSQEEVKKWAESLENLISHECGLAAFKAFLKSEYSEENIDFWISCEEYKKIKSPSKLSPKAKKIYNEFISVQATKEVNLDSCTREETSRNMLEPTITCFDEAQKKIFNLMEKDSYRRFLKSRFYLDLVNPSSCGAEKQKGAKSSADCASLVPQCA
# MrgX1 PAM = human MrgX1 positive allosteric modulation, primary screen; AID 588675; hit rate 0.63% among 310,000; B-score at 10 µM; Q96LB2; MrgX1-HEK293, Fluo-4 calcium flux, FDSS; hits give high values;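 active = plate-corrected calcium response at least 3 library SD above typical, normal starting fluorescence, not activating the receptor alone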;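 also: compound read alongside a low EC10 to EC30 dose of BAM8-22 agonist; peak minus trough fluorescence over baseline measured at the second addition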
# MrgX1 ag confirm = reconfirmed activator of human MrgX1 receptor signaling; MrgX1-HEK293, Fluo-4 calcium fluorescence, FDSS; hit rate 78% among 600; activation, % at 10 µM; shares compounds with MrgX1 ag;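 active = calcium signal rise, corrected for plate position, at least 3 library SD high, with starting brightness within 5 such deviations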
# HEK293 Ca flux = activity in parental HEK293 cells lacking MrgX1; hit rate 2% among 4,000; Fluo-4 calcium fluorescence, FDSS; fluorescence ratio F(max-min)/F0 at 10 µM; shares compounds with MrgX1 antagonist;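 active = duplicate-averaged calcium fluorescence ratio at least three times the standard deviation of buffer wells, a nonspecific response in parental cells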
# HEK293 Ca counter = counter-screen for MrgX1 allosteric activators: effect in parental HEK293 cells; AID 624114; hit rate 0.4% among 4,000; shares compounds with MrgX1 antagonist; fluorescence ratio F(max-min)/F0 at 10 µM; parental HEK293 calcium flux, Fluo-4 fluorescence ratio; hits give high values;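 active = calcium fluorescence ratio, averaged over duplicates, at least 3 SD of the buffer-well ratio, meaning a nonspecific response in receptor-free cells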;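 also: untransfected parental HEK293 lacking MrgX1 used as counterscreen for MrgX1 allosteric activators; fluorescence change taken during the second addition on a kinetic imager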
# HEK293 Ca cntr2 = counter-screen for MrgX1 activators: effect in parental HEK293 cells; shares compounds with MrgX1 antagonist; hit rate 8.7% among 4,000; Fluo-4 calcium fluorescence (FDSS); hits give high values; fluorescence ratio F(max-min)/F0 at 10 µM;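 active = calcium fluorescence ratio at least three times the spread of buffer wells, meaning a non-specific response in parental cells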
# Hits are given with their value; i = inactive; nt = no result given.
SMILES,RGS4 pot,MrgX1 antagonist,MrgX1 ag,RGS4 inh,MrgX1 PAM,MrgX1 ag confirm,HEK293 Ca flux,HEK293 Ca counter,HEK293 Ca cntr2
COc1cccc(-n2c(SCC(=O)NCC3CCCO3)nc3c([nH]c4ccccc43)c2=O)c1 (stereo not given),i,i,30,i,i,99%,i,i,i
CCCc1nc2ccccc2c(=O)n1/N=C/c1c(C)[nH]n(-c2ccc(C)cc2)c1=O,i,i,78,i,i,320%,i,i,91
Cc1cccc(N2CCN(c3nc4ccc(Cl)cc4n4cnnc34)CC2)c1C,i,i,i,i,i,nt,nt,nt,nt
Cc1occc1C(=O)NNC(=S)NC(=O)COc1ccc(Cl)cc1Cl,-9.05,i,70.9,i,i,193.4%,i,i,i
Cc1cc(C(=O)CN2C(=O)NC(C)(c3cccc(Br)c3)C2=O)c(C)n1Cc1ccco1 (stereo not given),i,i,i,i,i,nt,nt,nt,nt
CCOC(=O)CN1C(=O)NC(C)(c2ccc(OC(F)F)cc2)C1=O (stereo not given),i,i,i,i,i,nt,nt,nt,nt
CCCCn1c(N)c(N(CCOC)C(=O)C2CCN(S(=O)(=O)c3ccc(Cl)cc3)CC2)c(=O)[nH]c1=O,i,i,i,i,i,nt,nt,nt,nt
O=C1CCCCCN1Sc1ccccc1,i,i,30,i,i,123%,i,i,i
CC1(C(=O)NC(=S)NNC(=O)c2ccncc2)CCCCC1,i,i,87,i,i,489%,i,i,101
Cc1c(/C=N/NC(=O)c2ccc(O)cc2)c2ccccn2c1C(=O)c1ccc(F)cc1,i,i,i,i,i,nt,nt,nt,nt
COCCNC(=O)/C(C#N)=C/C=C/c1ccccc1[N+](=O)[O-],i,i,i,i,i,nt,nt,nt,nt
Cc1[nH]n(-c2ccc(Cl)cc2)c(=O)c1C(=O)c1ccccc1,i,i,40.4,i,i,82.4%,i,i,i
Cc1[nH][nH]c(=O)c1C(c1ccc(-c2ccc(F)cc2)o1)c1c(C)[nH][nH]c1=O,i,i,40,i,i,216%,i,i,46
CCO[C@@H]1OC(C(=O)O)=C[C@H](c2ccc(Br)cc2)[C@H]1CCCO,i,i,i,i,i,nt,nt,nt,nt
O=C(Nc1nc(-c2ccc(F)c(F)c2)cs1)c1cc([N+](=O)[O-])ccc1N1CCOCC1,i,i,i,i,i,nt,nt,nt,nt
C#CCOCCOCCOCCNc1nc(N2CCN(C(=O)CCCCCCCCCCNC(=O)[C@@H](CCC(=O)O)n3cc(CCCCCN)nn3)CC2)nc(N2CCN(C(=O)CCCCCCCCCCNC(=O)[C@H](CO)n3cc(CCCCCN)nn3)CC2)n1,nt,i,i,nt,i,nt,nt,nt,nt
O=C(O)c1cnn(-c2nc(-c3cccc(F)c3)cs2)c1C(F)(F)F,i,i,48,i,i,156%,i,i,i
Cc1cc(C)nc(/N=C(\N)Nc2ccc(OCCC(C)C)cc2)n1,i,i,118,i,i,599%,i,i,124
O=C(Nc1nnc(-c2ccc3c(c2)CCCC3)o1)c1ccccc1,i,i,27.5,i,i,140.0%,i,i,51.5
Cc1ccc2nc(/C(C#N)=C\c3ccc(N4CCOCC4)o3)[nH]c2c1,i,i,68.4,i,i,i,0.334,i,i
Cc1ccc(CSC2=NCCN2C(=O)c2ccc([N+](=O)[O-])cc2)cc1,i,i,i,i,i,nt,nt,nt,nt
COc1ccccc1N1CCN(C2CCCCC2NS(=O)(=O)c2ccc(Cl)cc2)CC1 (stereo not given),i,i,48,i,i,241%,i,i,i
Nc1ccc(-c2cnc3ccccc3n2)cc1,i,i,27.8,i,i,87.1%,i,i,i
O=S(=O)(c1ccccc1)c1nnn2c1nc(NC1CCN(Cc3ccccc3)CC1)c1ccccc12,i,i,60,i,i,274%,i,i,i
COc1ccc(NC(=O)CN(C)C(=O)c2cccc3ccccc23)cc1,i,i,i,i,i,nt,nt,nt,nt
SMILES,RGS4 pot,MrgX1 antagonist,MrgX1 ag,RGS4 inh,MrgX1 PAM,MrgX1 ag confirm,HEK293 Ca flux,HEK293 Ca counter,HEK293 Ca cntr2
Nc1c(C(=O)c2ccccc2)sc2nsc(SCCN3CCCC3)c12,i,i,i,i,i,nt,nt,nt,nt
CC(C(=O)N1CCCC1)N(c1ccccc1)S(C)(=O)=O (stereo not given),i,i,i,i,i,nt,nt,nt,nt
Oc1cccc(-c2nc3ccccc3s2)c1,i,i,i,i,i,nt,nt,nt,nt
O=C(NC(=S)NNC(=O)c1ccccc1O)c1ccccc1,i,i,93,i,i,478%,i,i,86
CCOC(=O)C1CCCN(C(=O)C(=O)c2cn(CC(=O)N3CCOCC3)c3ccccc23)C1 (stereo not given),i,i,i,i,i,nt,nt,nt,nt
Cc1ccc(S(=O)(=O)Nc2ccccc2F)cc1C(=O)NCCCN1CCCC1=O,i,i,i,i,i,nt,nt,nt,nt
Cc1ncc(CO)c(/C=N/NC(=O)c2cc(Br)ccc2O)c1O,i,i,i,i,i,nt,nt,nt,nt
COc1cc(-c2cc(OC)c3c(C)oc(C)c3c(=O)c2)ccc1O,i,i,30,i,i,175.2%,i,i,i
OCC[C@H]1C[C@@H](O)[C@H](O)[C@@]2(CCCO2)O1,i,i,i,i,i,nt,nt,nt,nt
COc1cc(SC)ccc1C(=O)Nc1ccc(Cl)cn1,i,i,40,i,i,i,i,i,i
COc1cc(C(=O)Nc2nnc(SC)s2)c([N+](=O)[O-])cc1OC,i,i,i,i,i,nt,nt,nt,nt
C/C(=N\Nc1ncnc2sc(C)c(C)c12)c1ccccn1,i,i,72.3,i,i,499.1%,0.461,i,101
CC(C)(C)NC(=O)CCN(/N=C/c1ccccc1O)C1=NS(=O)(=O)c2ccccc21,i,i,i,i,i,nt,nt,nt,nt
N#CC1=C(SCc2ccccc2)NC(=O)CC1c1ccco1 (stereo not given),i,i,41,i,i,180%,i,i,i
O=C(NCCc1ccc(F)cc1)c1ccc2c(=O)n3c(nc2c1)CCC3,i,i,32,i,i,217%,i,i,52
O=C1N/C(=C/c2ccc(Br)cc2)C(O)=C1C=NCc1ccccc1,i,i,i,i,i,nt,nt,nt,nt
Cc1ccc(-c2cc(C(=O)N3CCCc4ccccc43)no2)cc1,i,i,i,i,i,nt,nt,nt,nt
CCOC(=O)c1cnn2c(C)cc(-c3ccc(F)cc3)nc12,i,i,26.4,i,i,i,i,i,i
CCN(CC)CCCNC(=O)CSc1nc(-c2ccc(F)cc2)cc(C(F)(F)F)n1,i,i,i,i,i,nt,nt,nt,nt
C=CCn1c(SCC(=O)N2N=C(c3ccco3)CC2c2ccco2)nnc1-c1ccncc1 (stereo not given),i,i,i,i,i,nt,nt,nt,nt
CCOC(=O)C1(CC2CCCCO2)CCN(Cc2cc3ccccc3[nH]2)CC1 (stereo not given),i,i,113,i,i,651%,i,i,95
COc1ccc(N=Cc2sc(O)c3ccccc23)cc1,i,i,44.4,i,i,i,0.575,i,121

# Screening data deposited in PubChem by Johns Hopkins Ion Channel Center.
